Data on 13 molecules can be found in ChEMBL document CHEMBL1147039, “Disrupting antibiotic resistance propagation by inhibiting the conjugative DNA relaxase” (Proc Natl Acad Sci U S A, 2007).

Data set [1] has as its system Type IV secretion-like conjugative transfer relaxase protein TraI (Escherichia coli (strain SMS-3-5 / SECEC)), B1LRJ1 [Y16F]. The experiment in a line: (§1) Inhibition of Escherichia coli F plasmid TraI relaxase Y16F mutant assessed as oriT ssDNA cleavage at 200 nM.
Data set [2] concerns Escherichia coli. The data set is described as follows: Inhibition of conjugate DNA transfer between tetracycline-resistant F plasmid positive Escherichia coli JS10 to streptomycin-resistant F plasmid deficient Escherichia coli JS4. The data set is classed as functional, organism-based. In outline:
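F+ donor and F− recipient E. coli were mixed 1:9 in dilute liquid medium with increasing inhibitor concentrations for 100 min. Inhibitor was removed before transconjugants were selected with antibiotics. Transconjugants were counted as colonies on agar, or by oxygen-biosensor fluorescence in antibiotic medium. EC50 for DNA transfer was derived from the counts.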

For data set [3], the system named is Escherichia coli. The data set is described as follows: Cytotoxicity against tetracycline-resistant F plasmid positive Escherichia coli JS10. The data set is classed as functional, organism-based. In outline:
(§2)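 Donor and recipient strains were kept separate and exposed to inhibitor for 100 min. Inhibitor was added at the start and removed before selection. Surviving cells were counted on antibiotic-selective agar plates, or in antibiotic-containing medium by an oxygen-quenched fluorophore gel assay in which fluorescence is proportional to live cells. EC50 was determined from cell counts.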

The test system of data set [4] is Escherichia coli. The experiment in a line: Selectivity ratio, ratio of EC50 for Escherichia coli JS4 to EC50 for Escherichia coli JS10. The data set is classed as functional. In outline:
(§3)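 Each ratio divides one EC50 by another. The EC50s come from 100-min inhibitor exposures: separate donor and recipient survival assays, and a 1:9 donor:recipient liquid mating assay. Viable or transconjugant cells were counted on selective agar or by oxygen-quenched fluorescence in antibiotic medium.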

The test system of data set [5] is Escherichia coli. The experiment in a line: Selectivity ratio, ratio of EC50 for inhibition of conjugate DNA transfer between Escherichia coli JS10 and Escherichia coli JS4 to EC50 for Escherichia coli JS10. The data set is classed as functional. The method in brief:
as §3

Data set [6] concerns Escherichia coli. The data set is described as follows: Selectivity ratio, ratio of EC50 for Escherichia coli JS10 to ratio of EC50 for inhibition of conjugate DNA transfer between Escherichia coli JS10 and Escherichia coli JS4. The data set is classed as functional. The method in brief: as §3
Data set [7] concerns Escherichia coli. The experiment in a line: Selectivity ratio, ratio of EC50 for Escherichia coli JS4 to ratio of EC50 for inhibition of conjugate DNA transfer between Escherichia coli JS10 and Escherichia coli JS4. The data set is classed as functional. In outline: as §3
In data set [8] the test system is Type IV secretion-like conjugative transfer relaxase protein TraI (Escherichia coli (strain SMS-3-5 / SECEC)), B1LRJ1 [Y16F]. Described as §1. This is another data set of the same source.
In data set [9] the target is T1, Type IV secretion-like conjugative transfer relaxase protein TraI (Escherichia coli (strain SMS-3-5 / SECEC), UniProt B1LRJ1, Y16F). The experiment in a line: Inhibition of Escherichia coli F plasmid TraI relaxase Y16F mutant assessed as oriT ssDNA cleavage by competitive inhibition assay. The method in brief:
(§4)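 Truncated F plasmid TraI (residues 1–300, Y16F) was expressed in E. coli at 30°C as an intein–chitin-binding-domain fusion, purified on chitin resin and released by DTT cleavage. Biotinylated oriT ssDNA was either fluorescein end-labelled or hybridised after the reaction to an end-labelled probe. Reactions ran at 37°C, were stopped with SDS/EDTA at 80°C, and were read on streptavidin-coated plates.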

For data set [10], the system named is Escherichia coli. The experiment in a line: Cytotoxicity against streptomycin-resistant F plasmid deficient Escherichia coli JS4. The data set is classed as functional, organism-based. The method in brief:
as §2

For data set [11], the target named is T1, Type IV secretion-like conjugative transfer relaxase protein TraI. The experiment in a line: Inhibition of Escherichia coli F plasmid TraI relaxase Y16F mutant assessed as oriT ssDNA cleavage by uncompetitive inhibition assay. In outline:
as §4

Substrate in data set [12]: O=P(O)(O)NP(=O)(O)O
The experiment in a line: Activity of Escherichia coli F plasmid TraI relaxase Y16F mutant assessed as oriT ssDNA cleavage. In outline: as §4

Calls of active or inactive are those of the source. The calls are words filed in the database; no cut-off is given here. Bounds are passed on as bounds.

Usually EC50 stands for the midpoint of the concentration-response curve. Read a low EC50 as greater potency. In general, Ki refers to a dissociation constant, usually derived from enzyme kinetics or from competition with a known ligand. The Km is the concentration of substrate that gives half-maximal velocity. Usually Vmax stands for the top rate of the reaction or transport when substrate is in excess.

For `COP(=O)(OC)c1ccccc1P(=O)(OC)OC`, in data set [1], the result was inactive. In addition, the EC50 in the data set with Escherichia coli [2] came to 14 µM; with Escherichia coli [3], 0.068 µM. The “Ratio EC50” value in the data set on Escherichia coli [4] is listed as 1500000; in the data set with Escherichia coli [5], 210; in the data set on Escherichia coli [6] it was 0.0048; in the data set on Escherichia coli [7], 7100.

Turning to `CC1(C)S[C@@H]2[C@H](NC(=O)[C@H](N)c3ccccc3)C(=O)N2[C@H]1C(=O)O`, the result in data set [1] was inactive.

In the case of `NCCCCCC(O)(P(=O)(O)O)P(=O)(O)O`, the outcome in data set [1] and in [8] was inactive.

Turning to `O=C(O)CN(CP(=O)(O)O)CP(=O)(O)O`, the outcome in data set [1] was inactive.

For the molecule `O=P(O)(O)CCCCP(=O)(O)O`, in data set [1], the outcome was inactive.

For `O=P(O)(O)CN(CP(=O)(O)O)CP(=O)(O)O`, the result in data set [1] was inactive.

For the molecule `O=P(O)(O)C(Cl)(Cl)P(=O)(O)O` [CLODRONIC ACID], the Ki in data set [9] was 0.003 µM. Besides, the result in data set [1] was inactive. In addition, in data set [8], the outcome was Active. For the same molecule, the EC50 in the data set on Escherichia coli [2] was determined as 0.11 µM; in the data set with Escherichia coli [3], 9 µM; in the data set with Escherichia coli [10] it was 3000 µM. Moreover, the “Ratio EC50” value is 330 in the data set on Escherichia coli [4], 0.013 in the data set with Escherichia coli [5], 78 in the data set with Escherichia coli [6] and 26000 in the data set on Escherichia coli [7].

Consider `CC(O)(P(=O)(O)O)P(=O)(O)O` [ETIDRONIC ACID], for which the Ki in [9] amounted to 0.003 µM. Besides, in data set [1], the outcome was inactive. Also, the result in [8] was Active. Also, the EC50 with Escherichia coli [2] was 0.33 µM; in the data set with Escherichia coli [3] it was 10 µM; in the data set with Escherichia coli [10], 370 µM. Further, the “Ratio EC50” value with Escherichia coli [4] came out at 38; in the data set on Escherichia coli [5], 0.034; in the data set on Escherichia coli [6] it was 30; with Escherichia coli [7] it was 1100.

Regarding `O=P(O)(O)NP(=O)(O)O` [IMIDODIPHOSPHATE], the Ki came to 0.002 µM in [9] and 0.0027 µM in data set [11]. In addition, the outcome in data set [1] was inactive. The EC50 in the data set on Escherichia coli [2] is 10 µM; in the data set on Escherichia coli [3] it was 0.43 µM; in the data set with Escherichia coli [10], 620 µM. In addition, the “Ratio EC50” value in the data set with Escherichia coli [4] stood at 1400; in the data set on Escherichia coli [6], 0.014; in the data set on Escherichia coli [7], 20.

As to `O=P(O)(O)CNCP(=O)(O)O` [IMINOBIS(METHYLPHOSPHONIC ACID)], in data set [1], the outcome was inactive. In addition, the EC50 amounted to 0.58 µM with Escherichia coli [2], 0.016 µM in the data set on Escherichia coli [3] and 5000 µM in the data set with Escherichia coli [10]. In addition, the “Ratio EC50” value in the data set with Escherichia coli [4] was determined as 330000; in the data set with Escherichia coli [5], 36; in the data set with Escherichia coli [6] it was 0.028; in the data set on Escherichia coli [7] it was 9000.

With `O=P(O)(O)CP(=O)(O)O` [MEDRONIC ACID], the Ki in [9] was found to be 0.003 µM. In data set [1], the outcome was inactive. For the same molecule, the EC50 worked out at 0.35 µM with Escherichia coli [2], 0.51 µM in the data set with Escherichia coli [3] and 870 µM in the data set with Escherichia coli [10]. Further, the “Ratio EC50” value in the data set on Escherichia coli [4] is given as 1700; in the data set on Escherichia coli [5], 0.68; in the data set with Escherichia coli [6] it was 1.5; with Escherichia coli [7], 20.

On to `NCCC(O)(P(=O)(O)O)P(=O)(O)O` [PAMIDRONIC ACID], for which the result in [1] and in [8] was inactive. For the same molecule, the EC50 in the data set on Escherichia coli [2], in the data set with Escherichia coli [3] and with Escherichia coli [10] was above 10000 µM each time.

B1: Type IV secretion-like conjugative transfer relaxase protein TraI (Escherichia coli (strain SMS-3-5 / SECEC)), B1LRJ1 Y16F (protein)
chain: MMSIAQVRSAGSAGNFYTDKDNYYVLGSMGERWAGRGAEQLGLQGSVDKDVFTRLLEGRLPDGADLSRMQDGSNKHRPGYDLTFSAPKSVSMMAMLGGDKRLIDAHNQAVDFAVRQVEALASTRVMTDGQSETVLTGNLVMALFNHDTSRDQEPQLHTHAVVANVTQHNGEWKTLSSDKVGKTGFIENVYANQIAFGRLYREKLKEQVEALGYETEVVGKHGMWEMPGVPVEAFSGRSQTIREAVGEDASLKSRDVAALDTRKSKQHVDPEIKMTEWMQTLKETGFDIRAYRDAAEQRAYTRTQTPGPASQDGPDVQQAVTQAIAGLSERKVQFTYTDVLARTVGILPPEAGVIERARAGIDEAISREQLIPLDREKGLFTSGIHVLDELSVRALSRDIMKQNRVTVHPEKSVPRTAGYSDAVSVLAQDRPSLAIVSGQGGAAGQRERVAELVMMAREQGREVQIIAADRRSQMNLKQDERLSGELITGRRQLLEGMAFTPGSTVIVDQGEKLSLKETLTLLDGAARHNVQVLITDSGQRTGTGSALMAMKDAGVNTYRWQGGEQRPATIISEPDRNVRYARLAGDFAASVKAGEESVAQVSGVREQAILTQAIRSELKTQGVLGHQEVTMTALSPVWLDSRSRYLRDMYRPGMVMEQWNPETRSHDRYVIDRVTAQSHSLTLRDAQGETQVVRISSLDSSWSLFRPEKMPVADGERLRVTGKIPGLRVSGGDRLQVASVSEDAMTVVVPGRAEPASLPVADSPFTALKLENGWVETPGHSVSDSAKVFAAVTQMAMDNATLNGLARSGRDVRLYSSLDETRTAEKLARHPSFTVVSEQIKAHAGETSLETSISLQKAGLHTPAQQAIHLALPVLESKKLAFSMVDLLTEAKSFAAEGTGFTELGGEINAQIKRGDLLYVDVAKGYGTGLLVSRASYEAEKSILRHILEGKEAVTPLMERVPGELMEKLTSGQRAATRMILETSDRFTVVQGYAGVGKTTQFRAVMSAVNMLPESMRPRVVGLGPTHRAVGEMRSAGVDAQTLASFLHDTQLQQRSGETPDFSNTLFLLDESSMVGNTDMARAYALIAAGGGRAVASGDTDQLQAIAPGQPFRLQQTRSAADVAIMKEIVRQTPELREAVYNLINRDVERALSGLERVKPSQVPRLEGAWAPEHSVMEFSHSQEAKLAEAQQKAMLKGEAFPDVPMTLYEAIVRDYTGRTPEAREQTLIVTHLNEDRRVLNSMIHDAREKAGELGKEQVMVPVLNTANIRDGELRRLSTWETHRDALVLVDNVYHRIAGISKDDGLITLEDAEGNTRLISPREAVAEGVTLYTPDTIRVGTGDRMRFTKSDRERGYVANSVWTVTAVSGDSVTLSDGQQTRVIRPGQERAEQHIDLAYAITAHGAQGASETFAIALEGTEGNRKQMAGFESAYVALSRMKQHVQVYTDNRQGWTDAINNAVQKGTAHDVFEPKPDREVMNAERLFSTARELRDVAAGRAVLRQAGLAGGDSPARFIAPGRKYPQPYVALPAFDRNGKSAGIWLNPLTTDDGNGLRGFSGEGRVKGSGDAQFVALQGSRNGESLLADNMQEGVRIARDNPDSGVVVRIAGEGRPWNPGAITGGRVWGDIPDNSVQPGAGNGEPVTAEVLAQRQAEEAIRRETERRADEIVRKMAENKPDLPDGKTEQAVREIAGQERDRAAITEREAALPESVLRESQREREAVREVARENLLQERLQQMERDMVRDLQKEKTLGGD
Consider B1, for which, in data set [12], the Km stood at 0.294 µM and the Vmax was determined as 0.51 nM/s.
